# Source: PubChem BioAssay
# ARFGAP1 inhibitor: inhibits rat ARF GTPase activating protein 1 | AID 651572 | 0.26% of 360,000 active | inhibition, % at 16.5 µM | Arfgap1-stimulated ARF1 GTP hydrolysis, GDP FP detection | Q62848;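 active means inhibition above a per-plate limit, mean inhibition of low control wells plus 3 SD, cut at about 25% in these data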
#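 system = rat Arfgap1 catalytic domain, aa 1-136 | technique = FP, GDP Alexa 633 tracer displaced from anti-GDP antibody, 620/688 nm | compound = one concentration, 16.5 µM, DMSO 1.26% | medium = HEPES-based buffer, pH 7.5 | timing = compound-enzyme preincubation 20 min, reaction 120 min, detection 60 min, 25 °C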
# MBD2 inh: blocks human MBD2 binding to methylated DNA. Q9UBB5. TR-FRET, MBD2 binding to methylated oligonucleotide. inhibition, % at 4.4 µM. 0.31% of 370,000 active. AID 686964; in the data active means inhibition above about 13%
# TDP2 inh: TDP2 (human) inhibition, absorbance primary screen. recombinant TDP2, T5PNP hydrolysis, p-nitrophenol absorbance 415 nm. inhibition, % at 12.8 µM. 0.34% of 370,000 active. O95551. AID 720702;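 active means inhibition above the mean of all tested compounds plus 3 SD, set per campaign, cut at about 25% in these data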
#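 Assay system: Recombinant human TDP2 | Quantity: 120 nM TDP2 per well | Incubation: 2 h at 37 °C | Signal: Epi absorbance | Evaluation: Percent inhibition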
# ASAP1 GAP inh: ASAP1 ArfGAP inhibition; Q9ULH1; ASAP1-stimulated ARF1 GTP hydrolysis, GDP FP detection; inhibition, % at 16.5 µM; 0.19% of 360,000 active; AID 624377; in the data active means inhibition above about 25%
# UHRF1 MBD2 ctr: UHRF1 methyl-DNA binding inhibition. Q96T88. UHRF1 binding to methylated oligo, TR-FRET. inhibition, % at 4.4 µM. 0.75% of 370,000 active. AID 687016; in the data active means inhibition above about 21%;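 further: UHRF1 SRA domain binding a hemimethylated CpG hairpin DNA probe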
# Target sequence (Q96T88 whole entry, looked up, the tested form may be a part): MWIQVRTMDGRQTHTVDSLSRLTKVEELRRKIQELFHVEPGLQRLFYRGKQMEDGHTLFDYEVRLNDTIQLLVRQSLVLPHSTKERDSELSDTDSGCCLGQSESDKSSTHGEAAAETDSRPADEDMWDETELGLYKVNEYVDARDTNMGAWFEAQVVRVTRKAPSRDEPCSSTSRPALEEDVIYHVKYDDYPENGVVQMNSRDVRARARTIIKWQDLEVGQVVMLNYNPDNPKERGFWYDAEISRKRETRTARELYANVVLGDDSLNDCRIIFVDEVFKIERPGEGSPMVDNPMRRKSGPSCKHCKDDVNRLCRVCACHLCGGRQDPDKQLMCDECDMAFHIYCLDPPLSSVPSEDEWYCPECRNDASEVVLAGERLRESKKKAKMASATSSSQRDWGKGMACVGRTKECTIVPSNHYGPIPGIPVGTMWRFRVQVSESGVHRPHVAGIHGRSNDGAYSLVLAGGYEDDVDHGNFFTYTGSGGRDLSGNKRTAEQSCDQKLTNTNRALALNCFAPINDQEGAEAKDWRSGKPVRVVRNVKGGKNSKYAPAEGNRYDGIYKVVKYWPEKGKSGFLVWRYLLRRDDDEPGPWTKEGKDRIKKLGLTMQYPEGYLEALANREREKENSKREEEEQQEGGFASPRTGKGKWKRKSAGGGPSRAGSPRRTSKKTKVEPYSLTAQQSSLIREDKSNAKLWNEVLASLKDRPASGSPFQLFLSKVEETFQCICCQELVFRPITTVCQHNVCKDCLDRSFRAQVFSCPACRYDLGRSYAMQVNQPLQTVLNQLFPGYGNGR
# LEDGF integ inh: blocks HIV-1 LEDGF/p75-dependent DNA integration; AID 743269; TR-FRET IN-LEDGF/p75 DNA integration, Eu/Cy5; 0.64% of 370,000 active; inhibition, % at 3.7 µM;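 active means inhibition above the screen-wide mean plus 3 SD, cut at about 13% in these data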;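 further: signal is the Cy5 over europium emission ratio at 671 and 618 nm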
# ARFGAP1 inh conf: confirmation of rat ARFGAP1 inhibitors. shares compounds with ARFGAP1 inhibitor. ARFGAP1-stimulated ARF1 GTP hydrolysis, GDP tracer FP. inhibition, % at 16.5 µM. 30% of 890 active. AID 651608;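 active means average inhibition over triplicates above the hit cutoff set in the earlier primary screen, cut at about 25% in these data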
# A number is an active result; n = inactive; x = no result given. A selection: hits, their analogues and other compounds. The true share with any hit is near 2%.
SMILES,ARFGAP1 inhibitor,MBD2 inh,TDP2 inh,ASAP1 GAP inh,UHRF1 MBD2 ctr,LEDGF integ inh,ARFGAP1 inh conf
CC(=O)N1C[C@H]2CON(C)[C@H]2C[C@H]1c1ccccc1Br,n,n,n,n,n,n,x
CCn1c(CNC(=O)c2cccs2)nnc1SCC(=O)Nc1ccc(Cl)cc1,31,n,n,n,n,n,n
C[C@H]1CN([C@@H](C)CO)S(=O)(=O)c2ccc(C#Cc3ccccn3)cc2O[C@H]1CN(C)Cc1ccc(F)cc1,n,n,n,n,n,n,x
O=C(O)c1ccc(CSc2nc3ccccc3[nH]2)cc1,29,n,n,n,n,n,n
O=C1Nc2ccccc2C1=O,n,n,n,n,n,n,x
COc1ccc(Cl)cc1-c1cc(C(=O)Nc2ccc(Br)cc2)[nH]n1,28,n,n,n,n,n,n
Cc1ccc2nc(SCC(=O)Nc3cccc(F)c3)nc(=O)n2c1,54,n,n,32,n,n,47
COC(=O)c1c(C)[nH]c(C)c1-c1ccccc1,25,n,n,n,n,n,n
O=C(NCc1cccc(CNC(=O)C(=O)NCC2CCCO2)c1)C(=O)NCC1CCCO1 (centres undefined),n,n,n,n,n,n,x
Cc1sc2nc(COC(=O)CNC(=O)c3ccc(F)cc3Cl)[nH]c(=O)c2c1C,x,n,n,x,n,n,x
O=C(Nc1ccc(S(=O)(=O)N2CCOCC2)cc1)c1cc(-c2cc(Cl)ccc2O)n[nH]1,41,n,n,n,n,n,29
COc1ccc(-n2c(SCC(=O)Nc3cccc4ccccc34)nnc2-c2ccco2)cc1,x,n,n,x,n,n,x
Cc1ccc(NC(=O)N2CC(C)OC(C)C2)cc1[N+](=O)[O-] (centres undefined),33,n,n,n,n,n,n
NNC(=O)c1ccc(CSc2nc3ccccc3[nH]2)cc1,n,n,n,n,n,n,x
CCOC(=O)N1CCN(C(=O)CSc2nc(=O)n3cc(C)ccc3n2)CC1,40,n,n,n,n,n,38
COCCNC(=S)N(C)[C@H]1C[C@H]2c3[nH]c4c(-c5cccc(C)c5)cccc4c3CCN2C[C@H]1[C@H](C)O,x,n,n,x,n,n,x
C=CCN1C(=O)[C@H](CC(=O)N2CCN(C(=O)C3CC3)CC2)[C@@]2(C(=O)OCC)CCCC=C12,x,n,n,x,n,n,x
COc1ccccc1NC(=O)CSc1nc(=O)n2cc(C)ccc2n1,31,n,n,n,n,n,n
Cc1cc(C)c2nc(C)cc(N/N=C/c3ccc(O)cc3)c2c1,26,n,n,n,n,n,40
Cc1cccc(N2C(=O)C(Oc3ccc(Cl)cc3Cl)C2C(=O)O)c1C (centres undefined),25,n,n,n,n,n,n
COc1ccc(-n2nc(C(=O)NCC(=O)Nc3cccc(Cl)c3)c3ccccc3c2=O)cc1OC,28,n,n,n,n,n,25
O=C(NC1CC1)C1CCN(C(=O)c2ccc(Cl)cc2Cl)CC1,n,n,n,n,n,n,x
CC(=NNC(=O)CSc1nnc(-c2ccccc2)n1-c1ccccc1)c1ccc2ccccc2c1,x,n,n,x,n,n,x
O=C(Nc1ccc(CN2CCOCC2)cc1)c1ccc(-c2cccc(Cl)c2)o1,32,n,n,n,n,n,27
Cc1ccc2nc(SCC(=O)Nc3cccc(Cl)c3)nc(=O)n2c1,31,n,n,n,n,n,50
SMILES,ARFGAP1 inhibitor,MBD2 inh,TDP2 inh,ASAP1 GAP inh,UHRF1 MBD2 ctr,LEDGF integ inh,ARFGAP1 inh conf
Cc1ccc(CN2CCN(c3ncccn3)CC2)o1,n,n,n,n,n,n,x
COc1cccc(-c2ccc(CC[C@H]3O[C@H]4CC[C@@H](CO)O[C@H]4C[C@H]3NC(=O)c3cnccn3)cc2)c1,x,n,n,x,n,n,x
CC(=O)OCC(=O)[C@@]1(O)[C@H](C)C[C@H]2[C@@H]3CCC4=CC(=O)C=C[C@]4(C)[C@@]3(F)[C@@H](O)C[C@@]21C,n,n,n,n,n,n,x
Fc1ccc(Nc2ccnc(Nc3ccc(F)cc3)n2)cc1,25,n,n,n,n,n,n
COC(=O)C1CN(Cc2cn(Cc3ccc(Cl)cc3)nn2)CCS(=O)(=O)N1Cc1ccc(F)cc1 (centres undefined),x,n,n,x,n,n,x
CC(OC(=O)c1ccccc1C(=O)N(C)c1ccccc1)C(=O)Nc1ccc(C(N)=O)cc1 (centres undefined),n,n,n,n,n,n,x
O=C(CSc1nnc(-c2ccccc2)n1-c1ccccc1)Nc1ccccc1-c1ccccc1,x,n,n,x,n,n,x
OC(c1ccc(-c2ccccc2)cc1)c1ncc(-c2ccc(C(F)(F)F)cc2)[nH]1 (centres undefined),39,n,n,n,n,n,n
CC(=O)Nc1ccc(NC(=O)c2cc(=O)c3cc(C)c(C)cc3o2)cc1,29,n,n,n,n,n,n
CCOC(=O)[C@]12CCCC3=C1N(CCC3)C(=O)[C@@H](CC(=O)NCc1ccc(OC)c(OC)c1)C2,x,n,n,x,n,n,x
CSc1ccc(/C=N/NC(=O)c2ccc3nc[nH]c3c2)cc1,28,n,n,n,n,n,n
CC(=O)c1cccc(NC(=O)CN(C)Cc2ccc(OC(F)F)cc2)c1,42,n,n,n,n,n,n
Cc1[nH][nH]c(=O)c1C(c1ccc(O)c([N+](=O)[O-])c1)c1c(C)[nH][nH]c1=O,n,n,n,n,n,n,x
Cc1cc(Br)c(NC(=O)Cn2c([N+](=O)[O-])cnc2C)cc1C,n,n,n,n,n,n,x
COCCCN1C(=O)[C@H](CC(=O)NCC23CC4CC(CC(C4)C2)C3)[C@]2(C(=O)OC)CCCCC=C12,x,n,n,x,n,n,x
CC(Nc1nc(N2CCNCC2)nc2ccccc12)c1ccccc1 (centres undefined),26,n,n,n,n,n,n
CCCCOc1ccc(C(=O)NC2CCCCN(Cc3cccc(Cl)c3)C2=O)cc1 (centres undefined),x,n,n,x,n,n,x
CCC1Nc2ncnc(N3CCCCC3)c2N(Cc2ccc(Cl)cc2)C1=O (centres undefined),29,n,n,n,n,n,n
CSCCC(NC(=O)OCc1ccccc1)C(=O)NCc1cccnc1 (centres undefined),25,n,n,n,n,n,n
COC(=O)[C@H](CC(C)C)N(CCCc1cn(Cc2ccccc2)nn1)S(=O)(=O)c1ccc(F)cc1Br,x,n,n,x,n,n,x
CN1CCN(c2ccc(Cl)cc2NC(=O)/C=C/c2cccc(F)c2)CC1,31,n,n,n,n,n,n
NC(Cc1ccc(C(F)(F)F)cc1)c1csc(NC(=O)Nc2ccccc2Cc2ccccc2)n1 (centres undefined),33,n,n,n,n,n,n
CCCCOCCCNC(=O)C[C@H]1C[C@@]2(C(=O)OC)C(=C[C@H](C3CCCC3)O[C@@H]2C)N(Cc2ccco2)C1=O,x,n,n,x,n,n,x
Brc1ccc(-c2noc3c2-c2nc(-c4ccccc4)sc2CC3)cc1,27,n,n,n,n,n,n
